Calls of active or inactive are those of the source. The calls are words filed in the database; no cut-off is given here.
Tests used:
[1] = target: Prostaglandin G/H synthase 1 (Homo sapiens, UniProt P23219); test: Inhibition of COX1 expressed in CHO cells assessed as inhibition of arachidonic acid-stimulated PGE2 production by enzyme immunoassay; format: functional, cell-based
[2] = target: T1, Prostaglandin G/H synthase 2 (Homo sapiens, UniProt P35354); test: Inhibition of COX2 expressed in CHO cells assessed as inhibition of arachidonic acid-stimulated PGE2 production by enzyme immunoassay
T1 sequence (P35354 whole entry): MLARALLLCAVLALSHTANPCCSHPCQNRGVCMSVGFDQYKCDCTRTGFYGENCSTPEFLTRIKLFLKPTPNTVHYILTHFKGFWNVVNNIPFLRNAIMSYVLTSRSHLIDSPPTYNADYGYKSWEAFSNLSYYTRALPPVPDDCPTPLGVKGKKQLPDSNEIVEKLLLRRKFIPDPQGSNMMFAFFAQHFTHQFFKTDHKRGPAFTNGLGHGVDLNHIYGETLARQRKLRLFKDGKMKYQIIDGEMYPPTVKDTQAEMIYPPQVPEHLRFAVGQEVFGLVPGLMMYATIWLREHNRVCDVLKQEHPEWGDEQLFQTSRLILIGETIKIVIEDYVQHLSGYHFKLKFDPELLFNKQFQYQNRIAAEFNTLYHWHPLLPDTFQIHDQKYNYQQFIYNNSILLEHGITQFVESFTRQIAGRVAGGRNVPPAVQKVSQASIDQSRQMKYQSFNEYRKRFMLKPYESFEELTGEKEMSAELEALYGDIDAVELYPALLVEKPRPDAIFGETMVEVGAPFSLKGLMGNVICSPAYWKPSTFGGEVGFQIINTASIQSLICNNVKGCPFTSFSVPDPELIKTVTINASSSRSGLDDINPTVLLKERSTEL

Homo sapiens = species on record: Homo sapiens; test: Selectivity for COX2 over COX1
Outline: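 Ratio of COX-1 to COX-2 IC50s, each taken from PGE2 production in CHO cells transfected with COX-1 or with COX-2. Cells were seeded and, 18 h later, given fresh Ham's F12 with 10% fetal calf serum with or without compound. After 10 min they were stimulated with arachidonic acid, then for 10 min with calcium ionophore A 23187. Intracellular PGE2 was read by enzyme immunoassay, n = 2.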

[3] = target: T2, Polyunsaturated fatty acid 5-lipoxygenase (Homo sapiens, UniProt P09917); test: Inhibition of 5LOX in human whole blood assessed as inhibition of calcium ionophore A 23187-stimulated 5HETE production by HPLC analysis; format: functional, tissue-based
T2 sequence (P09917 whole entry): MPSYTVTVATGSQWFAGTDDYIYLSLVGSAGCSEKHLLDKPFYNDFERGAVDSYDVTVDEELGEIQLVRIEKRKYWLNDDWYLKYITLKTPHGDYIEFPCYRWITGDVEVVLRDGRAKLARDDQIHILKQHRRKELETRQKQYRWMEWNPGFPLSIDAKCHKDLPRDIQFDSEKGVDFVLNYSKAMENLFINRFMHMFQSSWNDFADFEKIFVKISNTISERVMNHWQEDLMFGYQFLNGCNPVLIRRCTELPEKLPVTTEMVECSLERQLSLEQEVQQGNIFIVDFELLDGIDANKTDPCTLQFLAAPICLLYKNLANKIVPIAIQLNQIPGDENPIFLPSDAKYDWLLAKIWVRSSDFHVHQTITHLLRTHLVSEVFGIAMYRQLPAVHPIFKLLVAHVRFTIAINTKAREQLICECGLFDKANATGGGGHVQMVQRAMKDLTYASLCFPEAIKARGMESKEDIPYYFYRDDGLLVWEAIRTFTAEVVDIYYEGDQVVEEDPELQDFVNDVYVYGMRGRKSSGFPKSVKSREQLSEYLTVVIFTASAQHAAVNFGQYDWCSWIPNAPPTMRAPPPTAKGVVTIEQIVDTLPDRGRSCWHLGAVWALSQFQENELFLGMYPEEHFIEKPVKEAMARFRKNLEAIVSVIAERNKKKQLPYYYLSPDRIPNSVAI
Outline: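 Heparinized human whole blood, 1 mL aliquots, preincubated 15 min at 37 °C with compound or DMSO vehicle; then stimulated with 40 μM A 23187 for 15 min at 37 °C. 5-HETE extracted into ethyl acetate, then HPLC on a C18 column, methanol/water/acetic acid 80:20:0.08, pH 6.0, UV at 234 nm. IC50 from n = 2.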

PC-3 [4] = test: Antiproliferative activity against androgen-independent human PC3 cells at 100 uM after 72 hrs by MTT test; format: functional
Outline: (§1)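 Prostate carcinoma cells kept at 37 °C, 5% CO2 in RPMI 1640 with 10% fetal calf serum; seeded 1.8 × 10⁴ (PC 3) or 5.0 × 10⁴ (LNCaP) cells/well, grown 3 days, serum-starved 24 h for synchronization, then exposed 72 h to compounds in medium (<0.1% DMSO); growth read by colorimetric MTT. Mean of at least four independent determinations; single-dose lines at 100 μM.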

LNCaP [5] = test: Antiproliferative activity against androgen-sensitive human LNCaP cells at 100 uM after 72 hrs by MTT test; format: functional; outline: as §1
LNCaP [6] = test: Cell cycle arrest in human LNCaP cells by accumulation at subG1 phase at 10 uM after 72 hrs by FACS flow cytometry; format: functional
Outline: (§2)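 LNCaP or PC 3 cells seeded in 6-well plates, synchronized 24 h in serum-free medium, treated 72 h with varying compound concentrations; trypsinized cells pooled with supernatants, pelleted, fixed in cold ethanol overnight at 4 °C, then 30 min in PBS with RNase and propidium iodide. FACScan flow cytometry quantified sub-G1 (sub-diploid), G1, S and G2-M fractions as percent of cells.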

LNCaP [7] = test: Cell cycle arrest in human LNCaP cells by accumulation at G1 phase at 10 uM after 72 hrs by FACS flow cytometry; format: functional; outline: as §2
LNCaP [8] = test: Cell cycle arrest in human LNCaP cells by accumulation at S phase at 10 uM after 72 hrs by FACS flow cytometry; format: functional; outline: as §2
LNCaP [9] = test: Cell cycle arrest in human LNCaP cells by accumulation at G2M phase at 10 uM after 72 hrs by FACS flow cytometry; format: functional; outline: as §2
LNCaP [10] = test: Cell cycle arrest in human LNCaP cells assessed as induction of G1 block at 100 uM by FACS flow cytometry; format: functional, cell-based; outline: as §2
PC-3 [11] = test: Antiproliferative activity against androgen-independent human PC3 cells after 72 hrs by MTT test; format: functional, cell-based; settings: PC-3, 72 h; outline: as §1
PC-3 [12] = test: Cell cycle arrest in human PC3 cells by accumulation at subG1 phase at 50 uM after 72 hrs by FACS flow cytometry; format: functional; outline: as §2
PC-3 [13] = test: Cell cycle arrest in human PC3 cells by accumulation at G1 phase at 50 uM after 72 hrs by FACS flow cytometry; format: functional; outline: as §2
PC-3 [14] = test: Cell cycle arrest in human PC3 cells by accumulation at S phase at 50 uM after 72 hrs by FACS flow cytometry; format: functional; outline: as §2
PC-3 [15] = test: Cell cycle arrest in human PC3 cells by accumulation at G2M phase at 50 uM after 72 hrs by FACS flow cytometry; format: functional; outline: as §2
LNCaP [16] = test: Antiproliferative activity against androgen-sensitive human LNCaP cells after 72 hrs by MTT test; format: functional, cell-based; outline: as §1
LNCaP [17] = test: Cell cycle arrest in human LNCaP cells by accumulation at subG1 phase at 50 uM after 72 hrs by FACS flow cytometry; format: functional; outline: as §2
LNCaP [18] = test: Cell cycle arrest in human LNCaP cells by accumulation at G1 phase at 50 uM after 72 hrs by FACS flow cytometry; format: functional; outline: as §2
LNCaP [19] = test: Cell cycle arrest in human LNCaP cells by accumulation at S phase at 50 uM after 72 hrs by FACS flow cytometry; format: functional; outline: as §2
LNCaP [20] = test: Cell cycle arrest in human LNCaP cells by accumulation at G2M phase at 50 uM after 72 hrs by FACS flow cytometry; format: functional; outline: as §2

Sequence of Prostaglandin G/H synthase 1 (P23219 whole entry): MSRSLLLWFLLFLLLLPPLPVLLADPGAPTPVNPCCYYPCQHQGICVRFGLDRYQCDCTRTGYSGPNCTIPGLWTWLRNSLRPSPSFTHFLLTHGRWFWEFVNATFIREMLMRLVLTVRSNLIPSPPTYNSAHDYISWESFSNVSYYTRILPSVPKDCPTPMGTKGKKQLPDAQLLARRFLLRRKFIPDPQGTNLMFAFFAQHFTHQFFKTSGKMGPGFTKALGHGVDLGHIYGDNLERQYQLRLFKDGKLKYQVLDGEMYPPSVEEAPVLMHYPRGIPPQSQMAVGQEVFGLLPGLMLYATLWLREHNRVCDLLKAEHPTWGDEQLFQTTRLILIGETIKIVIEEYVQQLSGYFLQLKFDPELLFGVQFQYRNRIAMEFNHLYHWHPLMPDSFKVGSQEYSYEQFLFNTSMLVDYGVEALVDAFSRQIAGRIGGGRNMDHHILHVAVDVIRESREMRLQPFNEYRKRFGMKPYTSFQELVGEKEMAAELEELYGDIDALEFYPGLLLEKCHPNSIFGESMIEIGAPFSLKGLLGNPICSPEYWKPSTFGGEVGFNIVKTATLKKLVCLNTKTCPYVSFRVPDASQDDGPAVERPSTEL

Row | Compound | IC50 [1] | IC50 [2] | Selectivity ratio (Homo sapiens) | IC50 [3] | Activity (PC-3 [4]) | Activity (LNCaP [5]) | Activity (LNCaP [6]) | Activity (LNCaP [7]) | Activity (LNCaP [8]) | Activity (LNCaP [9]) | other results
1 | CCOc1cccc(OCc2cc(-c3ccccc3)n(-c3ccc(S(C)(=O)=O)cc3)n2)c1 | > 100000 nM | 900 nM | > 112 | > 10000 nM |  |  |  |  |  |  | 
2 | COC1(c2cc(F)cc(OCc3cc(-c4ccccc4)n(-c4ccc(C)cc4)n3)c2)CCOCC1 | 1560 nM | 930 nM | 1 | 720 nM | 0% | 18% | 3.5% | 71.3% | 10.7% | 14.6% | 
3 | COC1(c2cc(F)cc(OCc3cc(-c4ccccc4)n(-c4ccc(OC(F)(F)F)cc4)n3)c2)CCOCC1 |  | 820 nM |  | 850 nM | 0% | 0% | 3.6% | 74.7% | 10.6% | 11% | 
4 | COc1cc(OCc2cc(-c3ccccc3)n(-c3ccc(S(C)(=O)=O)cc3)n2)cc(OC)c1OC | 17600 nM | 220 nM | 78 | > 10000 nM |  |  |  |  |  |  | 
5 | CS(=O)(=O)c1ccc(-n2nc(COc3cccc([N+](=O)[O-])c3)cc2-c2ccccc2)cc1 | > 100000 nM | 740 nM | > 134 | > 10000 nM |  |  |  |  |  |  | 
6 | COC1(c2cc(F)cc(OCc3cc(-c4ccccc4)n(-c4ccc(Cl)c(Cl)c4)n3)c2)CCOCC1 |  | 700 nM |  | 800 nM | 21% | 32% | 4.6% | 68.2% | 11.5% | 15.5% | 
7 | COc1cc(OC)cc(OCc2cc(-c3ccccc3)n(-c3ccc(S(C)(=O)=O)cc3)n2)c1 | 25100 nM | 870 nM | 29 | > 10000 nM |  |  |  |  |  |  | 
8 | COc1cc(F)cc(OCc2cc(-c3ccccc3)n(-c3ccc(S(C)(=O)=O)cc3)n2)c1 | 44300 nM | 310 nM | 142 | > 10000 nM |  |  |  |  |  |  | 
9 | COC1(c2cc(F)cc(OCc3cc(-c4ccccc4)n(-c4ccccc4)n3)c2)CCOCC1 | 7140 nM | 610 nM | 12 | 570 nM | 0% | 0% | 3% | 72.9% | 10.6% | 13.9% | 
10 | COc1ccc(-n2nc(COc3cc(F)cc(C4(OC)CCOCC4)c3)cc2-c2ccccc2)cc1 | 36 nM | 300 nM | < 1 | 770 nM |  |  | 2.8% | 69% | 11.4% | 17% | 
11 | CS(=O)(=O)c1ccc(-n2nc(COc3cc(F)cc(C#N)c3)cc2-c2ccccc2)cc1 | 99600 nM | 570 nM | 176 | > 10000 nM |  |  |  |  |  |  | 
12 | CS(=O)(=O)c1ccc(C2=C(c3ccccc3)C(=O)OC2)cc1 [ROFECOXIB] |  |  |  |  | 15% | 0% | 4% | 69.4% | 11.4% | 15.2% | Activity (LNCaP [10]): inactive
13 | COC1(c2cc(F)cc(OCc3cc(-c4ccccc4)n(-c4ccc(C)c(C)c4)n3)c2)CCOCC1 |  | 410 nM |  | 760 nM |  | 26% | 3.9% | 69.5% | 11.5% | 15% | IC50 (PC-3 [11]): 55000 nM
14 | COC1(c2cc(F)cc(OCc3cc(-c4ccccc4)n(-c4ccc(F)cc4)n3)c2)CCOCC1 | 1130 nM | 960 nM | 1 | 480 nM | 7% | 3% | 4% | 71.3% | 9.7% | 15.3% | 
15 | COC1(c2cc(F)cc(OCc3cc(-c4ccccc4)n(-c4ccc(Cl)cc4)n3)c2)CCOCC1 | 1810 nM | 930 nM | 2 | 830 nM | 0% | 0% | 2.5% | 75.5% | 11.1% | 11.1% | 
16 | CS(=O)(=O)c1ccc(-n2nc(COc3cccc(N4CCOCC4)c3)cc2-c2ccccc2)cc1 | 38100 nM | 920 nM | 41 | > 10000 nM |  |  |  |  |  |  | 
17 | COc1ccc(OCc2cc(-c3ccccc3)n(-c3ccc(S(C)(=O)=O)cc3)n2)cc1OC | > 100000 nM | 700 nM | > 142 | > 10000 nM |  |  |  |  |  |  | 
18 | Cc1ccc(-c2cc(C(F)(F)F)nn2-c2ccc(S(N)(=O)=O)cc2)cc1 [CELECOXIB] |  |  |  | > 10000 nM |  |  | 3.9% | 75.7% | 9% | 11.3% | Activity (PC-3 [12]): 2.4%; Activity (PC-3 [13]): 68.5%; Activity (PC-3 [14]): 5.8%; Activity (PC-3 [15]): 23.5%; IC50 (LNCaP [16]): 50400 nM; IC50 (PC-3 [11]): 47000 nM; Activity (LNCaP [17]): 4%; Activity (LNCaP [18]): 78%; Activity (LNCaP [19]): 6.9%; Activity (LNCaP [20]): 11.1%
19 | CS(=O)(=O)c1ccc(-n2nc(COc3ccc4c(c3)OCO4)cc2-c2ccccc2)cc1 | 15800 nM | 450 nM | 35 | > 10000 nM |  |  |  |  |  |  | 
20 | COC1(c2cc(F)cc(OCc3ccc4c(ccc(=O)n4C)c3)c2)CCOCC1 [ZD-2138] | > 100000 nM | > 100000 nM |  | 83 nM |  |  |  |  |  |  | 
